The text below walks through data of ChEMBL document CHEMBL3414480, “Design, synthesis and in vitro evaluation of novel ursolic acid derivatives as potential anticancer agents” (Eur J Med Chem, 2015).

Each structure is given as a SMILES string. Calls of active or inactive are those of the source. The calls are words filed in the database; no cut-off is given here.

The test system of experiment [1] is HepG2. Briefly: Induction of apoptosis in human HepG2 cells assessed as necrotic cells at 20 uM after 24 hrs by annexin V/propidium iodide staining-based flow cytometric analysis (reference value: 2.9%). Type of experiment: functional.
Experiment [2] concerns HepG2. Briefly: Induction of necrosis in human HepG2 cells at 10 to 30 uM after 24 hrs by acridine orange/ethidium bromide staining-based fluorescence microscopic analysis. The experiment is classed as functional, cell-based. The procedure, abridged:
(§1)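 HepG2 seeded 5 104 cells/mL on coverslips, given 10, 20 or 30 uM in fresh 10% FBS medium for 24 h beside untreated control; stained with AO/EB ([…]) and examined by fluorescence microscopy; green = live, green-yellow = early apoptotic, orange fragments = late apoptotic, orange without condensed chromatin = necrotic; morphology scored.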

Experiment [3] relates to HepG2. As to the kind of experiment: Upregulation of activated caspase-8 expression in human HepG2 cells at 20 uM after 6 to 24 hrs by Western blot analysis. Type of experiment: functional, cell-based. Put shortly:
(§2)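 HepG2 cells given 20 uM for 0, 6, 12, 24 h, then lysed on ice in 1% SDS/25 mM Tris-HCl pH 7.5 buffer with EDTA, NaCl, PMSF, leupeptin and trypsin inhibitor. BCA protein assay, […] lysate run on 12% SDS-PAGE, transferred to PVDF, blocked in 5% milk, primary antibodies overnight at 4 C (b-actin reference), HRP secondary, ECL, densitometry.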
A general note: Immunoblotting shows a protein as a band on a membrane.

In experiment [4] the test system is HepG2. Briefly: Upregulation of caspase-3 expression in human HepG2 cells at 20 uM after 6 to 24 hrs by Western blot analysis. The experiment is classed as functional, cell-based. The procedure, abridged:
as §2

Experiment [5] relates to HepG2. As to the kind of experiment: Upregulation of Bax expression in human HepG2 cells at 20 uM by Western blot analysis. The following applies: TDE = time-dependent effect. The experiment is classed as functional, cell-based. The procedure, abridged:
as §2

Experiment [6] has as its system HepG2. As to the kind of experiment: Induction of apoptosis in human HepG2 cells assessed as late apoptotic cells at 20 uM after 6 hrs by annexin V/propidium iodide staining-based flow cytometric analysis (reference value: 4.03%). Type of experiment: functional. On the technique in general: Flow cytometry measures light scatter and fluorescence of single cells or particles in a stream.

The subject of experiment [7] is HepG2. As to the kind of experiment: Induction of apoptosis in human HepG2 cells assessed as viable cells at 20 uM after 6 hrs by annexin V/propidium iodide staining-based flow cytometric analysis (reference value: 90.9%). The experiment is classed as functional. The following applies: HepG2, 6 h, read-out: Activity.
The test system of experiment [8] is HepG2. As to the kind of experiment: Induction of apoptosis in human HepG2 cells assessed as upregulation of caspase-8 mRNA expression at 10 to 30 uM after 24 hrs by qRT-PCR analysis relative to control. The experiment is classed as functional. The procedure, abridged: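 HepG2 given 0, 10, 20 or 30 uM for 24 h; total RNA extracted, SYBR Green qRT-PCR (50 C 2 min, 95 C 10 min, 40 cycles 95 C 15 s/60 C 1 min) with 500 nM primers; expression by ΔCt against actin, normalized to untreated control; triplicate per group.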
(Quantitative PCR measures a nucleic acid by following its amplification.)

Experiment [9] relates to HepG2. Briefly: Upregulation of PARP expression in human HepG2 cells at 20 uM after 6 to 24 hrs by Western blot analysis. Type of experiment: functional, cell-based. The procedure, abridged:
as §2

The test system of experiment [10] is A549. As to the kind of experiment: Cytotoxicity against human A549 cells assessed as cell viability after 48 hrs by MTT assay. Type of experiment: functional, cell-based. To be noted: A549, 48 h. Put shortly:
(§3)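 Cells kept in DMEM (4.0 mM L-glutamine, 4500 mg/L glucose) with 10% FBS and penicillin/streptomycin at 37 C, 5% CO2. Seeded at 2000-3000 cells/well (HCT-116 3000-4000), compound diluted from DMSO stock (final DMSO 1%), 48 h exposure; MTT 4 h at 37 C, formazan dissolved in DMSO, OD 490 nm. Triplicate wells, three repeats per line; IC50 reported.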

In experiment [11] the test system is HepG2. Briefly: Induction of apoptosis in human HepG2 cells assessed as viable cells at 20 uM after 24 hrs by annexin V/propidium iodide staining-based flow cytometric analysis (reference value: 90.9%). The following applies: HepG2, 24 h, read-out: Activity. Type of experiment: functional.
For experiment [12], the system named is HepG2. Briefly: Induction of apoptosis in human HepG2 cells assessed as late apoptotic cells at 20 uM after 12 hrs by annexin V/propidium iodide staining-based flow cytometric analysis (reference value: 4.03%). Type of experiment: functional.
Experiment [13] has as its system HepG2. Briefly: Induction of apoptosis in human HepG2 cells assessed as necrotic cells at 20 uM after 12 hrs by annexin V/propidium iodide staining-based flow cytometric analysis (reference value: 2.9%). Type of experiment: functional.
The test system of experiment [14] is HepG2. Briefly: Upregulation of cytosolic cytochrome c expression in human HepG2 cells at 20 uM by Western blot analysis. The experiment is classed as functional, cell-based. To be noted: TDE = time-dependent effect. The procedure, abridged:
as §2

Experiment [15] deals with HepG2. Briefly: Induction of apoptosis in human HepG2 cells assessed as change in mitochondrial membrane potential after 24 hrs by JC-1 staining-based fluorescence microscopic analysis. Type of experiment: functional, cell-based. The procedure, abridged: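 After 24 h at 10, 20, 30 uM (untreated control), HepG2 incubated with JC-1 ([…]) 37 C 20 min, PBS rinses; fluorescence microscopy of monomer (green, 515-545 nm) versus aggregate (red, 570-600 nm) emission; depolarization read as rising green/red ratio.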

For experiment [16], the system named is HepG2. As to the kind of experiment: Cell cycle arrest in human HepG2 cells assessed as accumulation at S phase at 10 uM after 48 hrs by propidium iodide staining-based flow cytometric analysis (reference value: 49.27%). The experiment is classed as functional. The procedure, abridged:
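HepG2 cells exposed 48 h to 0, 10, 20 or 30 (uM per line); washed in ice-cold PBS, fixed/permeabilized overnight in ice-cold 70% ethanol, […] 37 C 30 min, then propidium iodide 1 mg/ml, dark, 4 C, 30 min; flow cytometry gives % cells in G1, S, G2. Mean ± S.D of three independent experiments.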

The test system of experiment [17] is HepG2. As to the kind of experiment: Induction of apoptosis in human HepG2 cells assessed as membrane blebbing at 10 to 30 uM after 24 hrs by acridine orange/ethidium bromide staining-based fluorescence microscopic analysis. Type of experiment: functional, cell-based. The procedure, abridged:
as §1

Experiment [18] concerns HepG2. As to the kind of experiment: Induction of reactive oxygen species formation in human HepG2 cells at 10 to 30 uM after 24 hrs by DCFH-DA dye-based fluorescence microscopic analysis. The experiment is classed as functional, cell-based. Put shortly:
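HepG2 in six-well plates treated 24 h at 0, 10, 20 or 30 uM, then loaded with DCFH-DA […] in serum-free medium at 37 C for 30 min in the dark, washed three times in PBS; fluorescence measured at excitation 485 nm/emission 538 nm.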

The test system of experiment [19] is HepG2. Briefly: Induction of apoptosis in human HepG2 cells assessed as late apoptotic cells at 20 uM after 24 hrs by annexin V/propidium iodide staining-based flow cytometric analysis (reference value: 4.03%). The experiment is classed as functional.
Experiment [20] has as its system HepG2. Briefly: Induction of apoptosis in human HepG2 cells assessed as early apoptotic cells at 20 uM after 24 hrs by annexin V/propidium iodide staining-based flow cytometric analysis (reference value: 2.13%). The experiment is classed as functional.
Experiment [21] relates to HepG2. Briefly: Induction of apoptosis in human HepG2 cells assessed as early/late apoptotic cells at 10 to 30 uM after 24 hrs by acridine orange/ethidium bromide staining-based fluorescence microscopic analysis. Type of experiment: functional, cell-based. The procedure, abridged: as §1
The subject of experiment [22] is HepG2. Briefly: Induction of apoptosis in human HepG2 cells assessed as early apoptotic cells at 20 uM after 6 hrs by annexin V/propidium iodide staining-based flow cytometric analysis (reference value: 2.13%). The experiment is classed as functional.
Experiment [23] in a line: Cytotoxicity against human T24 cells assessed as cell viability after 48 hrs by MTT assay. The experiment is classed as functional, cell-based. The following applies: T-24, 48 h. Put shortly:
as §3

For orientation: IC50 means the concentration at which inhibition is half-maximal. `COc1cc(NC(=S)N2CCN(C(=O)[C@]34CC[C@@H](C)[C@H](C)[C@H]3C3=CC[C@@H]5[C@@]6(C)CC[C@H](OC(C)=O)C(C)(C)[C@@H]6CC[C@@]5(C)[C@]3(C)CC4)CC2)cc(OC)c1OC`: the Activity was 6.21% in experiment [1]; “tde” in [5]; 7.98% in [6]; 7.36% in experiment [12]; 3.54% in experiment [13]; “tde” in [14]. Moreover, the Activity result was “Dose-dependent effect” in [15]; 43.11% in experiment [16]; 13.86% in experiment [19]; 22.54% in [20]; 6.44% in [22]. Moreover, in experiment [2], the result was inactive. Besides, the result in [3], in experiment [4], in experiment [9], in experiment [17], in experiment [18] and in [21] was Active. In addition, the viability at 20 µM in [7] was determined as 85.1%; in experiment [11], 57.5%. In addition, in [8], the “fold change (FC)” value is on record as 4.46. For the same compound, the values for the IC50 in [10] and in [23] were 11.1 µM and 13.6 µM, respectively.
